High-throughput results: PubChem BioAssay, several laboratories
The list is not random: actives were taken first. Their share in the collection is about 4.1%.
KCNQ1 inh – human KCNQ1 channel inhibition; P51787; CHO-K1 KCNQ1, FluxOR thallium flux fluorescence; stronger effect = higher value; B-score at 10 µM; 310,000 tested, 1.3% active; AID 2642;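 active = compounds whose thallium flux B-score, printed positive for inhibition, exceeds three library SD while starting fluorescence stays within three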;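 note: channel opened by potassium depolarization with thallium stimulus after 20 min compound exposure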
KCNK9 inh – inhibitors of human KCNK9 two-pore domain potassium channel; HEK293 KCNK9, FluxOR thallium flux fluorescence; stronger effect = lower value; B-score at 10 µM; 310,000 tested, 1.2% active; AID 488922;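 active = ratio B-score over 3 SD below the library mean, with starting fluorescence within 5 SD of its mean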;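 note: negative B-score means less thallium flux so channel inhibition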
hERG rescue – compounds protecting human hERG from proarrhythmic drug block; CHO-hERG, FluxOR thallium flux, dofetilide IC70 present; 310,000 tested, 0.51% active; activation (rescue from dofetilide block), less the hit threshold, % at 10 µM;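 active = activation above the mean of controls blocked by dofetilide plus 5 SD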;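 note: thallium influx through hERG after potassium depolarization seen as dye fluorescence rise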
KCC2 mod – modulators of human KCC2 chloride dependent transport; Q9H2X9; KCC2 cells, thallium flux FluoZin-2 fluorescence; B-score of Tl+ flux slope (higher = more flux/activation; lower = inhibition) at 10 µM; 190,000 tested, 2.2% active;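 active = thallium flux slope and its plate-corrected score both differing from the plate sample mean at a set confidence after two filtering rounds, in either direction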;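 note: slope of fluorescence scaled to starting intensity during 10 to 20 s after thallium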
KCNK3 inh – human KCNK3 channel inhibition, primary screen; 340,000 tested, 0.84% active; CHO-KCNK3 thallium flux, FluxOR fluorescence; stronger effect = lower value; O14649; AID 602410; B-score at 10 µM;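 active = B-score under library mean minus 4 SD, starting fluorescence ratio at most library mean plus 5 SD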;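 note: more negative B-score means stronger inhibition of thallium flux through KCNK3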
Target sequence (O14649 whole entry, looked up): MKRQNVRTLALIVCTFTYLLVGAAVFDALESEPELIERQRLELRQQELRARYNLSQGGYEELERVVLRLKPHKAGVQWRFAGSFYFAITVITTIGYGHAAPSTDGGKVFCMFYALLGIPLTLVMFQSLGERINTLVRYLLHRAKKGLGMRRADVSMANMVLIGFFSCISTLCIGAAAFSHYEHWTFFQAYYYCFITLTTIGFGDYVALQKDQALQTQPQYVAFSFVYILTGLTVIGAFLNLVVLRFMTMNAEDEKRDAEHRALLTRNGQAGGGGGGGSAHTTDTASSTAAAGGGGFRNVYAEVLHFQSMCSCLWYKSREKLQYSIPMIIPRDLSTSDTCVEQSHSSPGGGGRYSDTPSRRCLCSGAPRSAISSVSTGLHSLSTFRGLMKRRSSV
KCNQ1 act – potentiates or activates the human KCNQ1 potassium channel. P51787. CHO-K1 KCNQ1, thallium flux FluxOR fluorescence; stronger effect = higher value. B-score at 10 µM. 310,000 tested, 0.35% active. AID 2648;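 active = fluorescence ratio B-score, a plate-corrected score, at least three library SD, with initial intensity B-score within 5 SD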
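Doses: Single concentration per compound, DMSO matched to controls | Test system: KCNQ1-transfected CHO-K1 cells | Timing: 90 min dye loading and 20 min compound exposure, both at room temperature | Measured by: Kinetic FluxOR thallium fluorescence, 10-s 1-Hz baseline, 110-s post-stimulus read | Medium: Assay buffer with matched DMSO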
KCNK9 block conf – human KCNK9 inhibitor confirmation. 4,900 tested, 43% active. inhibition, % at 10 µM. HEK293 KCNK9 cells, FluxOR thallium flux fluorescence. shares compounds with KCNK9 inh. AID 492992;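 active = thallium signal inhibited by more than 5 SD of the compound-free buffer control wells, on both duplicate plates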;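 note: 0% = assay buffer control wells without compound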
Kir21 sel – selectivity of KCNK9 modulators against mouse Kir2.1 | Kir2.1 cells, FluxOR thallium flux fluorescence | shares compounds with KCNK9 inh | 4,900 tested, 4% active | inhibition, % at 10 µM;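 active = thallium signal drop more than 5 SD beyond the mean of the no-compound control wells, seen in both duplicate plates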;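 note: signal is fluorescence rise after thallium addition divided by baseline fluorescence; plate controls were assay buffer only for no effect and full block by chlorpromazine control for full effect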
KCNK9 uninduced – non-induced cell nonspecific activity of KCNK9 modulators | shares compounds with KCNK9 inh | non-induced KCNK9-HEK293, FluxOR thallium flux | inhibition, % at 10 µM | 4,900 tested, 40% active;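 active = thallium signal drop beyond 5 SD of the untreated control mean, on both duplicate plates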;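 note: plate controls were buffer only IC0 wells for no effect and SID17386958 at its maximal inhibitory level for full effect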
An asterisk follows results filed as active; i = inactive; nt = no result given.

SMILES | KCNQ1 inh | KCNK9 inh | hERG rescue | KCC2 mod | KCNK3 inh | KCNQ1 act | KCNK9 block conf | Kir21 sel | KCNK9 uninduced
Cc1cc(C(=O)N2CCCC(N3CCN(c4cccc(C(F)(F)F)c4)CC3)C2)c(C)o1 (stereo not drawn) | i | i | -16 | nt | i | i | i | i | i
CCN(C(=O)CSc1nc2cc(Cl)ccc2c(=O)n1Cc1ccco1)C1CCS(=O)(=O)C1 (stereo not drawn) | i | -10* | 0 | -0.96 | i | i | i | i | i
CC(C)CC(=O)C1CCCN(C(=O)c2ccc3oc(Cc4ccccc4)nc3c2)C1 (stereo not drawn) | i | i | -6 | nt | i | i | i | i | i
CCCc1nc2ccccc2c(=O)n1/N=C/c1ccccc1O | 6* | -8.4* | -16 | nt | i | i | 60%* | i | 30%*
O=C(NC1CCCC1)C1CCN(C(=O)NCc2ccccc2)CC1 | i | i | 1 | 1 | i | i | nt | nt | nt
O=C1OC(OC2CCCCC2)(c2ccccc2)c2ccccc21 (stereo not drawn) | i | -18* | -7 | nt | i | i | 76%* | i | 60%*
CC(C)COc1ccc(C(=O)N(CC(=O)Nc2ccccc2C(F)(F)F)Cc2ccco2)cc1 | i | i | -14 | nt | i | i | i | i | i
S=C(c1ccc(-c2cc(Cl)ccc2Cl)o1)N1CCCCC1 | i | -12* | -8 | -0.17 | i | i | 46%* | i | 42%*
Cc1ccc(OCc2nc(-c3ccccc3)no2)c(C)c1 | i | i | -6 | 0.12 | i | i | i | i | 40%*
CCN(CCCn1c(SCC#N)nc2ccccc2c1=O)c1ccccc1 | i | -11* | -15 | -2 | -9.3* | i | 44%* | i | 28%*
COc1ccc([C@H]2CC(=O)C=C(c3cc(C=O)ccc3OC)C2)cc1 | nt | nt | nt | nt | i | nt | nt | nt | nt
COc1cc(OC)c(CN2CCN(c3ccc(F)cc3)CC2)cc1Br | i | i | -10 | -0.13 | i | i | i | i | i
CC1Cc2ccccc2N1C(=O)CN1CCc2ccccc2C1 (stereo not drawn) | i | i | -13 | -1.9 | i | i | i | i | i
CCOc1ccc(/C=C2\SC(=S)N(CCC(=O)Nc3ccccc3C(=O)O)C2=O)cc1 | i | i | -11 | nt | i | i | nt | nt | nt
COc1ccc(NC(=O)c2cccnc2N2CCCCC2)cc1 | i | i | -12 | 1.7 | i | i | nt | nt | nt
CCN1/C(=C/c2cc[n+](CCCS(=O)(=O)[O-])c3ccccc23)Sc2ccccc21 | i | i | -8 | -0.049 | i | i | nt | nt | nt
C#CCOCCOCCOCCNc1nc(N2CCN(C(=O)[C@H](CCC(=O)O)n3cc([C@@H](N)[C@H](C)CC)nn3)CC2)nc(N2CCN(C(=O)[C@H](CCCCN)n3cc([C@@H](N)CC(N)=O)nn3)CC2)n1 | nt | nt | nt | nt | i | nt | nt | nt | nt
Cc1cc(C)cc(NC(=O)c2ccc(CSc3nnc(C)s3)cc2)c1 | i | i | -12 | 0.29 | i | i | nt | nt | nt
O=C(COC(=O)Cc1c[nH]c2ccccc12)Nc1c(Cl)cccc1C(F)(F)F | i | i | -10 | nt | i | i | nt | nt | nt
COc1ccc(C(=O)C2CCCN(Cc3cccc4c3OCO4)C2)cc1OC (stereo not drawn) | i | i | -2 | -0.47 | i | i | i | i | i
O=S(=O)(/C=C/c1ccccc1)N1CCN(Cc2ccc3c(c2)OCO3)CC1 | i | i | -9 | 0.65 | i | i | nt | nt | nt
N#Cc1cc(N)ccc1Sc1ccc(Cl)cc1 | i | -8.5* | -6 | nt | i | i | 38%* | i | 32%*
COc1cc2c(cc1OC)CN(C(=O)c1ccc(S(=O)(=O)N3CCCC3)cc1)CC2 | i | i | -9 | -1.3 | i | i | nt | nt | nt
Cc1oc(=O)c(NC(=O)c2cccc(Cl)c2)cc1C(=O)c1ccccc1 | i | i | -11 | -0.065 | i | i | i | i | i
Cc1nc2ccc(NC(=O)c3ccc([N+](=O)[O-])cc3)cc2s1 | i | i | -4 | -0.25 | i | i | i | i | i
SMILES | KCNQ1 inh | KCNK9 inh | hERG rescue | KCC2 mod | KCNK3 inh | KCNQ1 act | KCNK9 block conf | Kir21 sel | KCNK9 uninduced
O=C(Oc1ccc2ccccc2c1Cl)N1CCCCCC1 | i | -13* | -5 | -0.9 | i | i | 37%* | i | 28%*
O=S(=O)(Nc1nc(-c2sccc2Cl)cs1)c1cc(Cl)ccc1Cl | i | i | 47* | nt | i | 47* | i | i | i
CCN1CCN(C(=O)c2ccc(Cl)c(S(=O)(=O)N3CCCCC3)c2)CC1 | i | i | -5 | nt | i | i | nt | nt | nt
COc1cc(/C=C2\C(=N)N3N=C(S(C)(=O)=O)SC3=NC2=O)ccc1OC(=O)c1cccs1 | i | i | -12 | nt | i | i | nt | nt | nt
O=S(=O)(Nc1ccccc1)c1cccc2nsnc12 | i | i | -5 | nt | i | i | nt | nt | nt
CCc1ccc(-c2csc(NC(=O)C3=NN(c4ccccc4)C(=O)CC3)n2)cc1 | i | i | -16 | 0.53 | i | i | i | i | i
Cc1ccc2[nH]c(C)c(/C=C/c3cc[n+](C)cc3)c2c1 | i | -8.1* | -30 | nt | i | i | 76%* | 56%* | 75%*
CC(C)c1ccccc1-n1c(SCc2cc(=O)oc3ccc4ccccc4c23)nnc1-c1cccnc1 | i | -11* | -17 | -1.5 | i | i | 50%* | i | i
C#Cc1cccc(C(=O)N2CCCC(C(=O)c3ccc(OC)cc3C)C2)c1 (stereo not drawn) | i | i | -12 | nt | i | i | i | i | i
COc1ccc(NC(=O)CCC(=O)c2cccs2)cc1Cl | i | i | -1 | nt | i | i | nt | nt | nt
CCCCC(=O)Nc1ccccc1C(=O)OCC(=O)c1ccc2c(c1)OCCO2 | i | -19* | -9 | -0.29 | i | i | 78%* | i | 43%*
O=C1[C@H](Cc2ccccc2)NCCCC[C@H](c2ccco2)N1Cc1ccccc1 | nt | nt | nt | nt | i | nt | nt | nt | nt
CCCCN(CC)C(=O)c1cc2cc3ccc(Cl)cc3nc2o1 | i | -8.5* | -6 | nt | i | i | 44%* | i | i
